Bioassay records (PubChem)
PAFAH1B2 inh: blocks human PAF acetylhydrolase 1b catalytic subunit 2. actives 1.2% (n = 340,000). inhibition, % at 3.39 µM. P68402. recombinant PAFAH1B2, FP-rhodamine activity probe, fluorescence polarization;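 active = inhibition above the mean of all tested compounds plus 3 SD, cut at about 24% in these data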;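 note: 0% = enzyme with DMSO and 100% = wells lacking PAFAH1B2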
Target sequence (P68402 whole entry, looked up): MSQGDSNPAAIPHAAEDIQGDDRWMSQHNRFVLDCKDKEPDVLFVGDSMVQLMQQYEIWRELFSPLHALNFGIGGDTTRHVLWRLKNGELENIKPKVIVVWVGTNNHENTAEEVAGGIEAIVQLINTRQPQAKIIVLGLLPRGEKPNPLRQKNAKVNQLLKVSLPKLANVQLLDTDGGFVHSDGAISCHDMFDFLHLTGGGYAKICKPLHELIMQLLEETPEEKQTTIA
VIM-2 inhibitor: blocks Pseudomonas aeruginosa VIM-2 metallo-beta-lactamase | purified VIM-2, nitrocefin hydrolysis, epi-absorbance fluorescence | inhibition, % at 5.6 µM | actives 0.89% (n = 290,000);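 active = inhibition above the mean of all tested compounds plus 3 SD, cutoff set per screening run, cut at about 7.5% in these data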;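 note: red hydrolysis product quenches plate fluorescence so inhibitors raise well fluorescence; 0% = enzyme with DMSO and 100% = DMSO without enzyme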
PAFAH2 inh: inhibitors of human PAFAH2 | actives 0.99% (n = 340,000) | AID 492956 | recombinant PAFAH2, FP-rhodamine activity probe, fluorescence polarization | Q99487 | inhibition, % at 3.39 µM;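 active = inhibition above the mean over all tested compounds plus 3 SD, cut at about 30% in these data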;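 note: inhibitors block probe labeling of enzyme so polarization drops; 0% = enzyme with DMSO and 100% = wells lacking PAFAH2 protein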
PAFAH1B3 FP inh: PAFAH1B3 (human) inhibition | Q15102 | recombinant PAFAH1B3, FP-rhodamine probe, fluorescence polarization | inhibition, % at 3.39 µM | actives 0.28% (n = 340,000);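 active = inhibition above the screen-wide average of all tested compounds plus 3 SD, cut at about 25% in these data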;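 note: 0% = enzyme with DMSO only and 100% = wells lacking PAFAH1B3 protein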
Target sequence (Q15102 whole entry, looked up): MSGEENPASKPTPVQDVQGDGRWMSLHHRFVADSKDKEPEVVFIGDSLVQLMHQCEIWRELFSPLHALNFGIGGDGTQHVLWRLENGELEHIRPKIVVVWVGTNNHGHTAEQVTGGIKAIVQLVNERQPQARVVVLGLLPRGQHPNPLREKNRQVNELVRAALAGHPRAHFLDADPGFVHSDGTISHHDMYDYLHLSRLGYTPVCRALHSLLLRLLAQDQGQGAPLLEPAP
IMP-1 inhibitor: blocks Pseudomonas aeruginosa IMP-1 metallo-beta-lactamase; purified IMP-1, nitrocefin hydrolysis, epi-absorbance fluorescence; inhibition, % at 5.6 µM; actives 0.45% (n = 290,000);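 active = inhibition above the mean plus 3 SD of all compounds in the same screening run, cut at about 4.5% in these data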;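 note: 0% = IMP-1 with DMSO and 100% = DMSO wells lacking enzyme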
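System: purified recombinant IMP-1 beta-lactamase. Medium: Zinc- and detergent-supplemented HEPES buffer, pH 7.1. Compound: one 5.6 µM dose […]. Schedule: 15 min preincubation plus 25 min reaction at 25 °C. Technique: Epi-absorbance fluorescence, 480 nm excitation, 530 nm emission.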
pPAFAH inh: inhibitors of human plasma PAF acetylhydrolase (pPAFAH); AID 463082; actives 1.5% (n = 330,000); Q13093; inhibition, % at 3.39 µM; recombinant pPAFAH, FP-rhodamine probe fluorescence polarization;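 active = inhibition above the mean inhibition across the screen plus 3 SD, cut at about 25% in these data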;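 note: inhibitors block binding of the rhodamine activity-based probe so polarization drops; 0% = enzyme with DMSO and 100% = wells lacking pPAFAH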
pPAFAH confirm: pPAFAH (human) inhibition, confirmed; shares compounds with pPAFAH inh; recombinant pPAFAH, FP-Rh probe fluorescence polarization; inhibition, % at 3.39 µM; actives 72% (n = 2,300); AID 463230;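 active = mean inhibition of the triplicate above the hit cutoff set for the earlier primary screen, cut at about 25% in these data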;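 note: 0% = enzyme with DMSO and 100% = wells lacking pPAFAH enzyme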
* = called active by the depositor; · = no result shown. Most compounds without a hit are left out; they make up all but 3.6% or so of the library.

SMILES | PAFAH1B2 inh | VIM-2 inhibitor | PAFAH2 inh | PAFAH1B3 FP inh | IMP-1 inhibitor | pPAFAH inh | pPAFAH confirm
N#Cc1c(-c2cccc(Br)c2)cc(-c2ccco2)[nH]c1=O | 5 | 0 | 23 | 7 | -1 | 45* | 32*
Cc1ccc(C2C(/C=C3/SC(=S)NC3=O)=C(c3cccs3)Oc3ccccc32)cc1 (configuration not stated) | 5 | -1 | 21 | 8 | -1 | 39* | 47*
COc1ccc(CCNC(=O)c2ccc3nc(-c4ccco4)c(-c4ccco4)nc3c2)cc1OC | 11 | -3 | 23 | 22 | 1 | 44* | 20
CC1CCc2c(C(=O)Nc3cccc(-c4nn[nH]n4)c3)csc2C1 (configuration not stated) | 19 | -2 | 8 | 1 | -4 | -16 | ·
Cc1cc(/C=C2/SC(=S)N(c3cccc(C(F)(F)F)c3)C2=O)c(C)n1-c1cccnc1 | 0 | 0 | 24 | -6 | 1 | 44* | 42*
O=C(O)c1cc(Cl)ccc1-c1ccc(/C=C/c2cc(C(F)(F)F)[nH]c(=O)n2)o1 | 1 | 2 | 8 | -4 | 3 | 43* | 9
CCN(CC)c1cc(C)c(C#N)c2nc3ccccc3n12 | -2 | -3 | -3 | 12 | -4 | 0 | ·
N#CCC(=O)Nc1ccc(C(=O)OCC(=O)Nc2ccccc2Sc2ccccc2)cc1 | · | -1 | · | · | -2 | 71* | 6
CCOc1cc2c(cc1/C=C(/C#N)c1ccc(C(=O)O)cc1)OCO2 | 3 | -1 | -1 | 4 | -3 | 8 | ·
Cc1ccc(SCC(=O)Nc2cccnc2)cc1 | 11 | -1 | -4 | 8 | -3 | 3 | ·
O=c1oc2c(O)c(O)cc3c(=O)oc4c(O)c(O)cc1c4c23 | 88* | 0 | 85* | 68* | 6.1* | 93* | 92*
CC(Sc1cccc[n+]1[O-])C(=O)NC1CCCCC1C (configuration not stated) | 8 | · | 2 | -4 | · | 1 | ·
Cc1ccc(NC(=O)COC(=O)c2ccc(-n3cnnn3)cc2)c(Br)c1 | -1 | · | 10 | -7 | · | 1 | ·
O=C(O)c1ccc2c(c1)[C@@H]1C=CC[C@@H]1[C@H](c1ccccn1)N2 | 33* | -2 | 49* | 61* | 5.6* | 64* | 15
O=C(O)c1ccc(N/N=C/c2cn(Cc3ccccc3F)c3ccccc23)cc1 | 8 | 1 | 10 | 14 | 0 | 46* | 63*
COc1ccccc1C(=O)NCC(=O)NNC(=O)C1COc2ccccc2O1 (configuration not stated) | 3 | · | 0 | 9 | · | -1 | ·
O=S(=O)(c1ccc2nc(-c3ccco3)c(-c3ccco3)nc2c1)N1CCOCC1 | 11 | -2 | 21 | 12 | 0 | 43* | 13
COc1ccc(OC)c(C=NNC(=O)c2ccc(NS(=O)(=O)c3cccs3)cc2)c1 | · | · | · | · | · | 11 | ·
O=S(=O)(O)c1cccc2c(N=Nc3ccc(O)c4ncccc34)cccc12 | 41* | 1 | 66* | 64* | -7 | 92* | 91*
Cc1ccc(NC(=O)c2ncn(CCCNCc3ccccc3)n2)cc1C | 5 | · | -4 | 9 | · | · | ·
COc1ccc2[nH]c3c(c2c1)CCN1C(=O)C(CC(=O)NCCCn2ccnc2)C[C@H](C(=O)N2CCCCC2)[C@@]31CCc1ccccc1 (some centres not stated) | 11 | · | 1 | 0 | · | 2 | ·
CCOC(=O)NC(=O)/C(C#N)=N\Nc1cccc(Cl)c1 | -2 | -3 | 1 | -3 | -4 | 9 | ·
COCCNC(=O)/C(C#N)=C/c1cc(C)n(-c2ccc(C)cc2)c1C | 1 | -3 | 8 | 7 | -2 | 55* | 52*
C/C(=N\NC(=O)c1cc2ccccc2cc1O)c1cccs1 | 6 | -2 | 9 | 16 | -3 | 52* | 4
COc1cccc(/C=N\NC(=O)c2cc(OCC(F)(F)F)ccc2OCC(F)(F)F)c1 | 7 | -2 | -2 | -2 | -3 | -3 | ·
SMILES | PAFAH1B2 inh | VIM-2 inhibitor | PAFAH2 inh | PAFAH1B3 FP inh | IMP-1 inhibitor | pPAFAH inh | pPAFAH confirm
Cc1cc(OC(=O)c2ccc(C)c(C)c2)c([N+](=O)[O-])c(=O)[nH]1 | 2 | -3 | 1 | 6 | -2 | 5 | ·
Cc1cc(C)c(S(=O)(=O)/N=C2\C=CC(=O)C(Cl)=C2)c(C)c1 | 6 | -4 | 31* | 12 | -3 | 65* | 57*
COc1ccc(CCNC(=O)Cc2ccc(NC3=NC4CS(=O)(=O)CC4S3)cc2)c(OC)c1 (configuration not stated) | 4 | -2 | 3 | 5 | -3 | 36* | 1
CCc1c(C)nc2ncnn2c1N1CCCC(C(=O)NCc2ccco2)C1 (configuration not stated) | -1 | -3 | 1 | -7 | -3 | 57* | 4
C=CCN=c1scc(-c2ccco2)n1/N=C/c1ccc(O)c(O)c1O | -1 | -4 | 7 | 6 | -1 | 49* | 68*
CCCc1cc(C(=O)OCC(=O)N(CCC)c2c(N)n(Cc3ccccc3)c(=O)[nH]c2=O)sc1C | 9 | · | 1 | -2 | · | 2 | ·
CN(C)c1ccc(NC2=C([N+](=O)[O-])CS(=O)(=O)C2)cc1 | 2 | -1 | 3 | 12 | -4 | 39* | 7
CC1=Nc2nc(N3CCCCCC3)c(C#N)c3c4c(nc(c23)N1)N(c1ccc2ccccc2c1)C(=O)C4 | 7 | · | 23 | 4 | · | 59* | 22
COC(=O)c1sccc1S(=O)(=O)N1CCCC(N(C)CCc2ccccn2)C1 (configuration not stated) | 5 | -1 | -4 | 1 | 1 | -5 | ·
COc1ccc(-c2nc(SCC(=O)Nc3cc(C)on3)n[nH]2)cc1 | -1 | -4 | 19 | 5 | -5 | -2 | ·
Cc1ccc(CNC2=NCCCCC2)n1C | 1 | 0 | 4 | 4 | -4 | 53* | 3
O=C(O)c1nn(CC(=O)N2CCN(c3ncc(C(F)(F)F)cc3Cl)CC2)c(=O)c2ccccc12 | 5 | -1 | 4 | 6 | -2 | 2 | ·
CN1CCN(C(=O)OCCOCCOC(=O)N2CCN(C)CC2)CC1 | 5 | · | 1 | 3 | · | · | ·
Cc1cc(C)c(S(=O)(=O)N2CCN(C(=O)CN3C(=O)NC4(CCCC4)C3=O)CC2)c(C)c1 | 2 | 0 | -5 | -1 | -2 | 2 | ·
CCNc1ccccc1CP(=O)(c1ccccc1)c1ccccc1O (configuration not stated) | · | 1 | · | · | -1 | 42* | 8
Oc1c(Br)cc(Br)c(/C=N/n2c(-c3ccccc3)n[nH]c2=S)c1Br | 9 | -1 | 31* | 1 | 0 | 42* | 53*
Cc1c(C)c2ccc(OCC(=O)N3CC[C@@]4(O)CCCC[C@H]4C3)c(C)c2oc1=O | 4 | 6 | 9 | 9 | -3 | 2 | ·
Cc1cc2n(n1)C(c1ccccc1)Nc1ccccc1-2 (configuration not stated) | -4 | 1 | -3 | -4 | 0 | -7 | ·
COc1cccc([C@@H]2CC=C(C(=O)O)[C@H](c3ccccc3)N2S(=O)(=O)c2ccc(C)cc2)c1 | 12 | · | 5 | -6 | · | 2 | ·
